Measured values collected from several papers.
Target: Phosphatidylinositol 4,5-bisphosphate 3-kinase catalytic subunit delta isoform (PIK3CD, Homo sapiens, UniProt O00329)
Sequence (O00329 1-1044, as in one of the studies): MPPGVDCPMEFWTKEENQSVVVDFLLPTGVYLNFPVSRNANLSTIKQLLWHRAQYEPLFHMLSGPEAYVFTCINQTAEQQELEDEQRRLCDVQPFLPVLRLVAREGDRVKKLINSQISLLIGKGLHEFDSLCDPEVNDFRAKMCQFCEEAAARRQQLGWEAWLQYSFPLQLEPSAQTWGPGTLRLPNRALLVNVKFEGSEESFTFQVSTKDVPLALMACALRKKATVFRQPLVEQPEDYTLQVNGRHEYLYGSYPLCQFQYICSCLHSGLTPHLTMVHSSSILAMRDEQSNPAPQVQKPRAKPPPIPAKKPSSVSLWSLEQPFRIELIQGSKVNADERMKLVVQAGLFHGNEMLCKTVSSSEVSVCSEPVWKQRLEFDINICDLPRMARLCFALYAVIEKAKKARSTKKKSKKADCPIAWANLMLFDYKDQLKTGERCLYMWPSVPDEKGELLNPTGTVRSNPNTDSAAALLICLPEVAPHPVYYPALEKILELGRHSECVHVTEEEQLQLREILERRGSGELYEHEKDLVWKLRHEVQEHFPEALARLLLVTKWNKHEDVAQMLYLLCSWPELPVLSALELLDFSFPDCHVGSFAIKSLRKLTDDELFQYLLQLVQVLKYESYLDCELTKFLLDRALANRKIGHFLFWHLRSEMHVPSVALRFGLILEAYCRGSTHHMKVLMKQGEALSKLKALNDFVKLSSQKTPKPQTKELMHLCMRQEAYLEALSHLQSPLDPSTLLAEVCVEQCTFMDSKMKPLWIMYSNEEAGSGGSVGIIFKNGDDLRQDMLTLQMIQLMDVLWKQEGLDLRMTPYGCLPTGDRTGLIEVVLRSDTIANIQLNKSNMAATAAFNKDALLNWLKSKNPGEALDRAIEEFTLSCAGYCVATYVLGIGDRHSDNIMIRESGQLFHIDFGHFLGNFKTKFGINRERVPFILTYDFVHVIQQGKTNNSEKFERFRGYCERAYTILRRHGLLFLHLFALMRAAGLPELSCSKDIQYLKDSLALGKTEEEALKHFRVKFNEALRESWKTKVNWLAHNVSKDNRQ

Cc1ccc(C(=O)Nc2ccc(CN3CCN(C)CC3)c(C(F)(F)F)c2)cc1C#Cc1cnc2cccnn12
remaining activity (enzyme activity, inhibitor; 23.5 nM): 83%

CS(=O)(=O)Nc1cc(-c2ccc3ncnc(Nc4ccc(F)c(Cl)c4)c3c2)cnc1Cl
inhibition (enzyme activity, inhibitor, FRET; 10 µM): 90 to 100%

CN(CCCC(F)(F)F)c1nccc(-c2cnn3ncccc23)n1
remaining binding (binding; 1 µM): 100%

CC(C)CCn1c(SCC(=O)Nc2ccccc2C(F)(F)F)nc2nccnc2c1=O
inhibition (enzyme activity, inhibitor; 10 µM): < 20%

Nc1ncnc2occ(-c3ccc(NC(=O)Nc4cc(C(F)(F)F)ccc4F)cc3)c12
remaining signal (cell-free assay, inhibitor; 20 µM): 69%

CC(C)(O)c1cncc(-c2nc3ccc(F)cc3n2C2CC2)c1
remaining binding (cell-free assay, competition with immobilised ligand; 1 µM): 100%

Cc1ccc(C(=O)NCc2ccsc2)cc1C#Cc1cn(C(C)C)c2ncnc(N)c12
activity vs control (enzyme activity, inhibitor; 1 µM): 98%

CO[C@@H](C)c1c(Nc2ccc([C@@H](N(C)C(=O)C3CCS(=O)(=O)CC3)C(F)(F)F)cc2)cnc2cc(Cl)nn12
remaining binding (cell-free assay, competition with immobilised ligand; 1 µM): 87%

O=C(CSc1nc2nccnc2c(=O)n1CCc1ccccc1)Nc1ccccc1
inhibition (enzyme activity, inhibitor; 10 µM): < 20%
